Consider seven compounds from ChEMBL document CHEMBL1125014, “Synthesis and structure-activity relationships of new 9-N-alkyl derivatives of 9(S)-erythromycylamine” (1990).

Holding throughout (format): functional
Test [1] deals with Haemophilus influenzae. Nature of the test: MIC value was measured against haemophilus influenzae. The essentials: (§1)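 Susceptibility determined by standard agar-dilution method against a panel of bacterial strains.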
Test [2] has as its system Haemophilus influenzae. Briefly: MIC value was measured against haemophilus influenzae CL.
Test [3] concerns Mus musculus. Nature of the test: ED50 value was measured against staphylococcus aureus after po administration in mice (in vivo, in experiment 2). The essentials: (§2)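 Infected mice were dosed orally or subcutaneously at 1 and 5 h postinfection, 0.25 mL of antibiotic solution in 10% aqueous ethanol per dose. Tartaric acid was added where needed for solubility. Several dose concentrations were tested to give the ED50.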

The test system of test [4] is Staphylococcus aureus. Nature of the test: Effective dose against mice infected with Staphylococcus aureus after peroral administration (in vivo). Particulars: in Mus musculus, po.
The subject of test [5] is Streptococcus pneumoniae. Briefly: Effective dose against mice infected with streptococcus pneumoniae after peroral administration (in vivo). The settings on record: in Mus musculus, po.
In test [6] the test system is Streptococcus pyogenes. Briefly: Effective dose against mice infected with streptococcus pyogenes after peroral administration (in vivo). Particulars: in Mus musculus, po.
In test [7] the test system is Mus musculus. Nature of the test: ED50 value was measured against staphylococcus aureus after sc administration in mice (in vivo, in experiment 2). The essentials: as §2
Test [8] has as its system Mus musculus. Nature of the test: ED50 value was measured against streptococcus pneumoniae after po administration in mice (in vivo, in experiment 2). The essentials:
as §2

The test system of test [9] is Mus musculus. Nature of the test: ED50 value was measured against streptococcus pneumoniae after sc administration in mice (in vivo, in experiment 2). An outline of the steps: as §2
Test [10] has as its system Mus musculus. Briefly: ED50 value was measured against streptococcus pyogenes after po administration in mice (in vivo, in experiment 2). An outline of the steps:
as §2

Test [11] deals with Mus musculus. Briefly: ED50 value was measured against streptococcus pyogenes after sc administration in mice (in vivo, in experiment 2). The essentials: as §2
In test [12] the test system is Streptococcus pneumoniae. Briefly: MIC value measured against streptococcus pneumoniae Park1.
Test [13] concerns Staphylococcus aureus. Briefly: MIC value measured against staphylococcus aureus X1.
Test [14] deals with Streptococcus pyogenes. Briefly: MIC value measured against streptococcus pyogenes C203.
Test [15] deals with Staphylococcus epidermidis. Nature of the test: microbe, parasite or virus in culture.
Test [16] deals with Mus musculus. Briefly: ED50 value was measured against staphylococcus aureus after po administration in mice in vivo, in experiment 3). An outline of the steps: as §2
Test [17] concerns Mus musculus. Nature of the test: ED50 value was measured against staphylococcus aureus after sc administration in mice in vivo, in experiment 3). An outline of the steps: as §2
Test [18] deals with Mus musculus. Nature of the test: ED50 value was measured against streptococcus pneumoniae after po administration in mice in vivo, in experiment 3). An outline of the steps:
as §2

In test [19] the test system is Mus musculus. Briefly: ED50 value was measured against streptococcus pneumoniae after sc administration in mice in vivo, in experiment 3). The essentials: as §2
The test system of test [20] is Mus musculus. Nature of the test: ED50 value was measured against streptococcus pyogenes after po administration in mice (in vivo, in experiment 3). An outline of the steps:
as §2

The subject of test [21] is Mus musculus. Nature of the test: ED50 value was measured against streptococcus pyogenes after sc administration in mice in vivo, in experiment 3). An outline of the steps: as §2
The subject of test [22] is Streptococcus pneumoniae. Briefly: MIC value was measured against streptococcus pneumoniae park1. The essentials:
as §1

The subject of test [23] is Enterococcus faecalis. Briefly: MIC value was measured against streptococcus faecalis X66. An outline of the steps: as §1
The subject of test [24] is Enterococcus faecalis. Briefly: MIC value was measured against streptococcus faecalis.
Test [25] is filed under the species Mus musculus. Nature of the test: ED50 value was measured against streptococcus pyogenes infection in mice. The essentials:
as §2

Molecules are shown by their SMILES. Values after ≈ are worked out from the molar mass of the structure shown.

As a reminder, the ED50 is the dose at which the effect has come halfway, by size or by number of responders. High values mean a need for a large dose, low ones an effect at a small dose. For the compound `CC[C@H]1OC(=O)[C@H](C)[C@@H](OC2CC(C)(OC)C(O)C(C)O2)[C@H](C)[C@@H](OC2OC(C)CC(N(C)C)C2O)[C@](C)(O)C[C@@H](C)[C@H](NCCCOC)[C@H](C)[C@@H](O)[C@]1(C)O` (some centres not stated), the MIC against Haemophilus influenzae [1] came out at 0.5 µg/mL (≈ 0.62 µM); against Haemophilus influenzae [2], 0.5 µg/mL (≈ 0.62 µM); in the test with Streptococcus pneumoniae [12] it was 0.03 µg/mL (≈ 0.0372 µM); against Staphylococcus aureus [13] it was 0.5 µg/mL (≈ 0.62 µM); in the test on Streptococcus pyogenes [14] it was 0.06 µg/mL (≈ 0.0743 µM); in test [15], 0.5 µg/mL (≈ 0.62 µM). Also, the 50% effective dose (ED50) with Mus musculus [3] is 36 mg/kg; in the test with Staphylococcus aureus [4], 16 mg/kg; in the test with Streptococcus pneumoniae [5] it was 16 mg/kg; in the test with Streptococcus pyogenes [6], 14 mg/kg; in the test on Mus musculus [7], 3.7 mg/kg; with Mus musculus [8], 17 mg/kg. In addition, the values for the ED50 in the test on Mus musculus [9], in the test on Mus musculus [10] and in the test on Mus musculus [11] were 8.3 mg/kg, 19 mg/kg and 2.1 mg/kg, respectively.
As for `CC[C@H]1OC(=O)[C@H](C)[C@@H](OC2CC(C)(OC)C(O)C(C)O2)[C@H](C)[C@@H](OC2OC(C)CC(N(C)C)C2O)[C@](C)(O)C[C@@H](C)[C@@H]2NC(COCCOC)O[C@H]([C@H]2C)[C@]1(C)O` (some centres not stated), the MIC in the test on Haemophilus influenzae [2] worked out at 2 µg/mL (≈ 2.39 µM); against Streptococcus pneumoniae [22] it was 0.06 µg/mL (≈ 0.0718 µM); in the test with Staphylococcus aureus [13], 0.5 µg/mL (≈ 0.599 µM); in the test on Enterococcus faecalis [23], 0.25 µg/mL (≈ 0.299 µM); in the test on Streptococcus pyogenes [14], 0.12 µg/mL (≈ 0.144 µM); in [15] it was 0.5 µg/mL (≈ 0.599 µM). The ED50 was 27 mg/kg with Mus musculus [16]; over 50 mg/kg in the test on Staphylococcus aureus [4]; 32 mg/kg with Streptococcus pneumoniae [5]; 43 mg/kg in the test on Streptococcus pyogenes [6]; 1 mg/kg in the test on Mus musculus [17]; 23 mg/kg with Mus musculus [18]. In addition, the ED50 was under 0.6 mg/kg in the test on Mus musculus [19], 34 mg/kg with Mus musculus [20] and 0.6 mg/kg in the test with Mus musculus [21].
`CC[C@H]1OC(=O)[C@H](C)[C@@H](OC2CC(C)(OC)C(O)C(C)O2)[C@H](C)[C@@H](OC2OC(C)CC(N(C)C)C2O)[C@](C)(O)C[C@@H](C)/C(=N\O)[C@H](C)[C@@H](O)[C@]1(C)O` (some centres not stated): the MIC in the test on Haemophilus influenzae [2] came out at 0.5 µg/mL (≈ 0.668 µM); against Streptococcus pneumoniae [12], 0.008 µg/mL (≈ 0.0107 µM); with Staphylococcus aureus [13], 0.25 µg/mL (≈ 0.334 µM); in the test on Enterococcus faecalis [24], 0.06 µg/mL (≈ 0.0801 µM); against Streptococcus pyogenes [14], 0.008 µg/mL (≈ 0.0107 µM); in test [15], 0.06 µg/mL (≈ 0.0801 µM).
Regarding `CC[C@H]1OC(=O)[C@H](C)[C@@H](OC2CC(C)(OC)C(O)C(C)O2)[C@H](C)[C@@H](OC2OC(C)CC(N(C)C)C2O)[C@](C)(O)C[C@@H](C)/C(=N\O)[C@H](C)[C@@H](O)[C@H]1C` (some centres not stated), the MIC came out at 1 µg/mL (≈ 1.36 µM) with Haemophilus influenzae [2]; 0.008 µg/mL (≈ 0.0109 µM) in the test with Streptococcus pneumoniae [12]; 0.5 µg/mL (≈ 0.682 µM) in the test on Staphylococcus aureus [13]; 1 µg/mL (≈ 1.36 µM) in the test with Enterococcus faecalis [24]; 0.015 µg/mL (≈ 0.0205 µM) in the test with Streptococcus pyogenes [14]; 0.25 µg/mL (≈ 0.341 µM) in test [15].
For `CC[C@H]1OC(=O)[C@H](C)[C@@H](OC2CC(C)(OC)C(O)C(C)O2)[C@H](C)[C@@H](OC2OC(C)CC(N(C)C)C2O)[C@](C)(O)C[C@@H](C)[C@H](N)[C@H](C)[C@@H](O)[C@H]1C` (some centres not stated), the MIC is 1 µg/mL (≈ 1.39 µM) in the test on Haemophilus influenzae [2]; 0.015 µg/mL (≈ 0.0209 µM) in the test with Streptococcus pneumoniae [12]; 0.25 µg/mL (≈ 0.348 µM) with Staphylococcus aureus [13]; 0.12 µg/mL (≈ 0.167 µM) with Enterococcus faecalis [24]; 0.015 µg/mL (≈ 0.0209 µM) against Streptococcus pyogenes [14]; 0.12 µg/mL (≈ 0.167 µM) in test [15].
In the case of `CC[C@H]1OC(=O)[C@H](C)[C@@H](OC2CC(C)(OC)C(O)C(C)O2)[C@H](C)[C@@H](OC2OC(C)CC(N(C)C)C2O)[C@](C)(O)C[C@@H](C)[C@H](NCCCCN)[C@H](C)[C@@H](O)[C@]1(C)O` (some centres not stated), the MIC against Haemophilus influenzae [2] is 64 µg/mL (≈ 79.4 µM); in the test on Streptococcus pneumoniae [12], 4 µg/mL (≈ 4.96 µM); in the test with Staphylococcus aureus [13] it was 4 µg/mL (≈ 4.96 µM); with Enterococcus faecalis [24], 8 µg/mL (≈ 9.92 µM); against Streptococcus pyogenes [14], 0.12 µg/mL (≈ 0.149 µM); in test [15], 4 µg/mL (≈ 4.96 µM).
For the compound `CC[C@H]1OC(=O)[C@H](C)[C@@H](OC2CC(C)(OC)C(O)C(C)O2)[C@H](C)[C@@H](OC2OC(C)CC(N(C)C)C2O)[C@](C)(O)C[C@@H](C)[C@H](NCCCSC)[C@H](C)[C@@H](O)[C@]1(C)O` (some centres not stated), the MIC against Haemophilus influenzae [1] came to 4 µg/mL (≈ 4.86 µM); against Haemophilus influenzae [2], 4 µg/mL (≈ 4.86 µM); in the test on Streptococcus pneumoniae [12], 0.015 µg/mL (≈ 0.0182 µM); against Streptococcus pyogenes [14], 0.015 µg/mL (≈ 0.0182 µM); in test [15], 0.5 µg/mL (≈ 0.607 µM). Moreover, the figures for the ED50 in the test with Staphylococcus aureus [4], in the test on Streptococcus pneumoniae [5] and in the test listed under Mus musculus [25] were 50 mg/kg, 18 mg/kg and 7 mg/kg, respectively.
